Measurements reported in ChEMBL document CHEMBL5329174, “Discovery of benzoxazole-thiazolidinone hybrids as promising antibacterial agents against Staphylococcus aureus and Enterococcus species” (RSC Med Chem, 2023).
≈ marks a conversion by molar mass, not a printed value.

How the values were obtained:
Staphylococcus aureus [1] = experiment: Antibacterial activity against methicilin-resistant Staphylococcus aureus NRS 191 assessed as reduction in bacterial growth; type: functional
Summary of the method: (§1)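 CLSI broth microdilution in cation-supplemented Mueller–Hinton broth II. Starter cultures were grown overnight at 37 °C with shaking from a single MHA colony, then diluted by OD600 to ~10^6 CFU/mL. Compounds came from 10 mg/mL DMSO stocks and were tested two-fold from 64 to 0.5 mg/L. Plates were incubated 37 °C for 18–24 h. MIC was taken as the lowest concentration with no visible growth. Three independent runs, each in duplicate.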

Escherichia coli = experiment: Antibacterial activity against Escherichia coli ATCC 25922 assessed as reduction in bacterial growth; type: functional
Summary of the method: (§2)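 CLSI broth microdilution in cation-supplemented Mueller–Hinton broth II; overnight starter cultures (37 °C, shaking, 18–24 h) adjusted by OD600 to ~10^6 CFU/mL. Compounds dosed from DMSO stocks (10 mg/mL stock) as two-fold dilutions, 64–0.5 mg/L. Plates held 37 °C, 18–24 h. MIC = lowest concentration without visible growth. Three independent runs, each in duplicate.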

Enterococcus faecium [2] = experiment: Antibacterial activity against vancomycin-resistant Enterococcus faecium NR 31912 assessed as inhibition of bacterial growth
Staphylococcus aureus [3] = experiment: Antibacterial activity against vancomycin-resistant Staphylococcus aureus VRS 1 assessed as reduction in bacterial growth; type: functional; summary of the method: as §1
Enterococcus faecalis [4] = experiment: Antibacterial activity against vancomycin-susceptible Enterococcus faecalis NR 31887 assessed as inhibition of bacterial growth incubated for 18 to 24 hrs by broth microdilution assay; type: functional; conditions: time 18-24 hrs; summary of the method: as §2
Staphylococcus aureus [5] = experiment: Antibacterial activity against vancomycin-resistant Staphylococcus aureus VRS 12 assessed as reduction in bacterial growth; type: functional; summary of the method: as §1
Staphylococcus aureus [6] = experiment: Antibacterial activity against methicilin-resistant Staphylococcus aureus NRS 192 assessed as reduction in bacterial growth; type: functional; summary of the method: as §1
Staphylococcus aureus [7] = experiment: Antibacterial activity against Staphylococcus aureus ATCC 29213 assessed as reduction in bacterial growth; type: functional; summary of the method: as §2
Staphylococcus aureus [8] = experiment: Antibacterial activity against methicilin-resistant Staphylococcus aureus NRS 194 assessed as reduction in bacterial growth; type: functional; summary of the method: as §1
Staphylococcus aureus [9] = experiment: Antibacterial activity against methicilin-resistant Staphylococcus aureus NRS 119 assessed as reduction in bacterial growth; type: functional; summary of the method: as §1
[10] = Selectivity index, ratio of CC50 for cytotoxicity against african green monkey Vero cells assessed as reduction in cell viability to MIC for antibacterial activity against Staphylococcus aureus ATCC 29213 assessed as reduction in bacterial growth; type: toxicity, cell-based; conditions: read-out: Selectivity Index
Acinetobacter baumannii = experiment: Antibacterial activity against Acinetobacter baumannii BAA-1605 assessed as reduction in bacterial growth; type: functional; summary of the method: as §2
Enterococcus faecalis [11] = experiment: Antibacterial activity against vancomycin-susceptible Enterococcus faecalis NR 31884 assessed as inhibition of bacterial growth incubated for 18 to 24 hrs by broth microdilution assay; type: functional; conditions: time 18-24 hrs; summary of the method: as §2
Staphylococcus aureus [12] = experiment: Antibacterial activity against methicilin-resistant Staphylococcus aureus NRS 100 assessed as reduction in bacterial growth; type: functional; summary of the method: as §1
Enterococcus faecalis [13] = experiment: Antibacterial activity against vancomycin-susceptible Enterococcus faecalis NR 31886 assessed as inhibition of bacterial growth incubated for 18 to 24 hrs by broth microdilution assay; type: functional; conditions: time 18-24 hrs; summary of the method: as §2
Staphylococcus aureus [14] = experiment: Bactericidal activity against Staphylococcus aureus ATCC 29213 incubated for 24 hrs by time-kill assay; type: functional, organism-based
Summary of the method: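 Time-kill: S. aureus ATCC 29213 at ~10^6 CFU/mL in MHBII, exposed to 1× and 10× MIC, 37 °C with shaking for 24 h. Surviving CFU/mL plotted over time; mean of replicate experiments in duplicate.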

Enterococcus faecium [15] = experiment: Antibacterial activity against vancomycin-resistant Enterococcus faecium NR 31903 assessed as inhibition of bacterial growth
Enterococcus faecalis [16] = experiment: Antibacterial activity against vancomycin-susceptible Enterococcus faecalis NR 31885 assessed as inhibition of bacterial growth incubated for 18 to 24 hrs by broth microdilution assay; type: functional; conditions: time 18-24 hrs; summary of the method: as §2
Staphylococcus aureus [17] = experiment: Antibacterial activity against methicilin-resistant Staphylococcus aureus NRS 129 assessed as reduction in bacterial growth; type: functional; summary of the method: as §1
Staphylococcus aureus [18] = experiment: Antibacterial activity against methicilin-resistant Staphylococcus aureus NRS 193 assessed as reduction in bacterial growth; type: functional; summary of the method: as §1
Staphylococcus aureus [19] = experiment: Antibacterial activity against methicilin-resistant Staphylococcus aureus NRS 186 assessed as reduction in bacterial growth; type: functional; summary of the method: as §1
Enterococcus faecium [20] = experiment: Antibacterial activity against vancomycin-resistant Enterococcus faecium NR 31909 assessed as inhibition of bacterial growth
[21] = Cytotoxicity against african green monkey Vero cells assessed as reduction in cell viability incubated for 72 hrs by MTT assay; type: toxicity, cell-based; conditions: chlorocebus sabaeus
Summary of the method: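 Vero (ATCC CCL-81) cells seeded at ~10^3 per well, 37 °C, 5% CO2. After 24 h, compound added at 100–12.5 μg/mL for 72 h. MTT then given for 4 h at 37 °C, formazan dissolved in DMSO, absorbance read at 540 nm. CC50 taken as the concentration giving 50% viability loss; doxorubicin as positive control; triplicate.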

Pseudomonas aeruginosa = experiment: Antibacterial activity against Pseudomonas aeruginosa ATCC 27853 assessed as reduction in bacterial growth; type: functional; summary of the method: as §2
Klebsiella pneumoniae = experiment: Antibacterial activity against Klebsiella pneumoniae BAA-1705 assessed as reduction in bacterial growth; type: functional; summary of the method: as §2
Staphylococcus aureus [22] = experiment: Antibacterial activity against vancomycin-resistant Staphylococcus aureus VRS 4 assessed as reduction in bacterial growth; type: functional; summary of the method: as §1
Enterococcus faecalis [23] = experiment: Antibacterial activity against vancomycin-susceptible Enterococcus faecalis NR 31888 assessed as inhibition of bacterial growth incubated for 18 to 24 hrs by broth microdilution assay; type: functional; conditions: time 18-24 hrs; summary of the method: as §2
Staphylococcus aureus [24] = experiment: Antibacterial activity against methicilin-resistant Staphylococcus aureus NRS 198 assessed as reduction in bacterial growth; type: functional; summary of the method: as §1

SMILES	MIC (Staphylococcus aureus [1])	MIC (Escherichia coli)	MIC (Enterococcus faecium [2])	MIC (Staphylococcus aureus [3])	MIC (Enterococcus faecalis [4])	MIC (Staphylococcus aureus [5])	MIC (Staphylococcus aureus [6])	MIC (Staphylococcus aureus [7])	MIC (Staphylococcus aureus [8])	MIC (Staphylococcus aureus [9])	selectivity ratio [10]	MIC (Acinetobacter baumannii)	MIC (Enterococcus faecalis [11])	MIC (Staphylococcus aureus [12])	MIC (Enterococcus faecalis [13])	MIC (Enterococcus faecium [15])	MIC (Enterococcus faecalis [16])	MIC (Staphylococcus aureus [17])	MIC (Staphylococcus aureus [18])	MIC (Staphylococcus aureus [19])	further results
O=C1N/C(=N\c2nc3ccccc3o2)S/C1=C\c1cc(Cl)ccc1O	0.5 mg/L (≈ 1.34 µM)	> 64 mg/L	0.125 mg/L (≈ 0.336 µM)	1 mg/L (≈ 2.69 µM)	2 mg/L (≈ 5.38 µM)	0.5 mg/L (≈ 1.34 µM)	1 mg/L (≈ 2.69 µM)	1 mg/L (≈ 2.69 µM)	1 mg/L (≈ 2.69 µM)	1 mg/L (≈ 2.69 µM)	> 20	> 64 mg/L	4 mg/L (≈ 10.8 µM)	0.5 mg/L (≈ 1.34 µM)	4 mg/L (≈ 10.8 µM)	1 mg/L (≈ 2.69 µM)	4 mg/L (≈ 10.8 µM)	0.5 mg/L (≈ 1.34 µM)	1 mg/L (≈ 2.69 µM)	0.5 mg/L (≈ 1.34 µM)	Activity (Staphylococcus aureus [14]): Dose-Dependent Effect; MIC (Enterococcus faecium [20]): 0.125 mg/L (≈ 0.336 µM); CC50 at 72 h [21]: > 20 mg/L; MIC (Pseudomonas aeruginosa): > 64 mg/L; MIC (Klebsiella pneumoniae): > 64 mg/L; MIC (Staphylococcus aureus [22]): 1 mg/L (≈ 2.69 µM); MIC (Enterococcus faecalis [23]): 4 mg/L (≈ 10.8 µM); MIC (Staphylococcus aureus [24]): 1 mg/L (≈ 2.69 µM)
O=C1N/C(=N\c2nc3ccccc3o2)S/C1=C\c1ccc(O)cc1	2 mg/L (≈ 5.93 µM)	> 64 mg/L	0.25 mg/L (≈ 0.741 µM)	2 mg/L (≈ 5.93 µM)	8 mg/L (≈ 23.7 µM)	2 mg/L (≈ 5.93 µM)	2 mg/L (≈ 5.93 µM)	2 mg/L (≈ 5.93 µM)	2 mg/L (≈ 5.93 µM)	2 mg/L (≈ 5.93 µM)	> 20	> 64 mg/L	16 mg/L (≈ 47.4 µM)	1 mg/L (≈ 2.96 µM)	16 mg/L (≈ 47.4 µM)	4 mg/L (≈ 11.9 µM)	16 mg/L (≈ 47.4 µM)	2 mg/L (≈ 5.93 µM)	2 mg/L (≈ 5.93 µM)	1 mg/L (≈ 2.96 µM)	MIC (Enterococcus faecium [20]): 0.25 mg/L (≈ 0.741 µM); CC50 at 72 h [21]: > 40 mg/L; MIC (Pseudomonas aeruginosa): > 64 mg/L; MIC (Klebsiella pneumoniae): > 64 mg/L; MIC (Staphylococcus aureus [22]): 2 mg/L (≈ 5.93 µM); MIC (Enterococcus faecalis [23]): 16 mg/L (≈ 47.4 µM); MIC (Staphylococcus aureus [24]): 2 mg/L (≈ 5.93 µM)
O=C1N/C(=N\c2nc3ccccc3o2)S/C1=C\c1cc(Br)ccc1O	0.5 mg/L (≈ 1.2 µM)	> 64 mg/L	0.125 mg/L (≈ 0.3 µM)	1 mg/L (≈ 2.4 µM)	2 mg/L (≈ 4.8 µM)	0.5 mg/L (≈ 1.2 µM)	1 mg/L (≈ 2.4 µM)	1 mg/L (≈ 2.4 µM)	1 mg/L (≈ 2.4 µM)	1 mg/L (≈ 2.4 µM)	> 20	> 64 mg/L	4 mg/L (≈ 9.61 µM)	0.5 mg/L (≈ 1.2 µM)	4 mg/L (≈ 9.61 µM)	1 mg/L (≈ 2.4 µM)	4 mg/L (≈ 9.61 µM)	0.5 mg/L (≈ 1.2 µM)	1 mg/L (≈ 2.4 µM)	0.5 mg/L (≈ 1.2 µM)	Activity (Staphylococcus aureus [14]): Dose-Dependent Effect; MIC (Enterococcus faecium [20]): 0.125 mg/L (≈ 0.3 µM); CC50 at 72 h [21]: > 20 mg/L; MIC (Pseudomonas aeruginosa): > 64 mg/L; MIC (Klebsiella pneumoniae): > 64 mg/L; MIC (Staphylococcus aureus [22]): 1 mg/L (≈ 2.4 µM); MIC (Enterococcus faecalis [23]): 4 mg/L (≈ 9.61 µM); MIC (Staphylococcus aureus [24]): 1 mg/L (≈ 2.4 µM)
